TRPML3 ag = activates the human TRPML3 channel; HEK293 TRPML3-YFP, Fluo-8 calcium fluorescence; 100% = the carbachol control signal; activation, % at 3 µM; 0.29% of 220,000 active; AID 1448;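 active = activation above its plate's cutoff, the mean activation of the plate's test wells plus 3 SD, cut at about 12% in these data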;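 note: 0% = DMSO only wells and 100% = carbachol wells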
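system = HEK293 cells stably carrying human TRPML3-YFP | doses = one concentration, 3 µM nominal, 0.3% DMSO | timing = dye loading 1 h 37 °C then 30 min ambient, 125 s read | detection = Fluo-8 calcium dye fluorescence, ex 470-495, em 515-575 nm | benchmarks = high control carbachol 87 µM, low control DMSO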
LANA-H2A inh = blocks KSHV LANA binding to histone H2A/H2B | Q9QR71 | cell-free LANA-H2A/H2B peptide, fluorescence polarization | inhibition, % (no concentration beside the values) | 0.6% of 320,000 active; in the data active = inhibition mostly above about 10%, no sharp cut-off; inactive = mostly below about 6.7%
TRPN1 ag = activates the zebrafish TRPN1 channel; HEK293 zebrafish TRPN1-YFP, Fluo-8 calcium fluorescence; 100% = response to 87 µM carbachol; activation, % at 3 µM; 0.18% of 220,000 active; AID 1424;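 active = activation above its plate's cutoff, the mean activation of test wells on that plate plus 3 SD, cut at about 19% in these data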;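 note: 0% = DMSO alone and 100% = 87 µM carbachol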
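Material – zebrafish TRPN1-YFP in HEK293 cells · Doses – 3 µM single point · Schedule – dye 1 h 37 °C plus 30 min RT · Signal – Fluo-8 calcium fluorescence, excitation 470-495 nm, emission 515-575 nm · Read-out – % activation versus carbachol response · Control set – carbachol high, DMSO low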
TAAR1 agonist = agonists of human TAAR1 | AID 624467 | 0.99% of 360,000 active | activation, % at 3 µM | CHO RD-HGA16 TAAR1, Fluo-8 calcium fluorescence; vehicle wells 0%, saturating PEA agonist 100% | Q96RJ0;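 active = activation above the mean activation of all test compounds in the run plus 3 SD, cut at about 38% in these data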
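Benchmarks: low control DMSO, high control PEA (EC100); System: CHO RD-HGA16 cells carrying human TAAR1 plus Gα16; Detection: Fluo-8 fluorescence, 5 s baseline then 140 s kinetic read; Schedule: 17-24 h plating, Fluo-8 75 min 37 °C, 30 min RT; Read-out basis: % activation from peak over basal fluorescence ratio, DMSO-to-PEA scaled.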
GPR7 antag = human neuropeptides B/W receptor 1 antagonism. GPR7-expressing cells, fluorescence antagonist assay. inhibition, % at 4.4 µM. 1.1% of 290,000 active. AID 1861; in the data active = inhibition above about 16%, passing the limit was not always enough;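 note: cells stimulated with the agonist NPW; 0% = agonist with vehicle and 100% = vehicle without agonist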
Target sequence (P48145 whole entry, looked up): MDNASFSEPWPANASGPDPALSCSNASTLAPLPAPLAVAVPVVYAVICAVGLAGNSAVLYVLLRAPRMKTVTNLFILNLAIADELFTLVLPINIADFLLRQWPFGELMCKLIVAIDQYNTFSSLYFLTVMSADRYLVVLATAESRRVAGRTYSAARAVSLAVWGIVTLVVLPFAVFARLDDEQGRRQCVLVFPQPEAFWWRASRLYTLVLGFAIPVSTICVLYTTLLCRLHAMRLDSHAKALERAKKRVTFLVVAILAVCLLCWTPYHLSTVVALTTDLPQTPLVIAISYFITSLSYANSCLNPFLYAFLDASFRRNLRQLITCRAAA
TAAR1 antag = human TAAR1 antagonism; Q96RJ0; 1.5% of 360,000 active; inhibition, % at 3 µM; CHO RD-HGA16 TAAR1, Fluo-8 calcium fluorescence, antagonist;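 active = inhibition above a per-plate cutoff, the mean inhibition of test compounds on that plate plus 3 SD, cut at about 49% in these data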;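 note: 0% = DMSO plus EC80 beta-PEA response and 100% = DMSO alone without agonist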
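test system = CHO RD-HGA16 cells bearing hTAAR1 | replication = singlicate | controls = DMSO-only wells and EC80 β-PEA-stimulated wells | reagent = EC80 β-phenethylamine stimulus | read-out basis = percent inhibition of PEA-evoked calcium signal, max/basal emission ratio | schedule = seeding 17-24 h prior, 75-min 37 °C, 30-min RT dye loading | signal = kinetic Fluo-8 calcium fluorescence measurement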
GPR7 antag cf = human GPR7 antagonism, confirmation assay. GPR7-expressing cells, calcium fluorescence antagonist mode. AID 1952. inhibition, % at 4.4 µM. shares compounds with GPR7 antag. 52% of 2,400 active; in the data active = inhibition above about 24%;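 note: stimulated with the GPR7 agonist NPW; 0% = agonist plus vehicle and 100% = vehicle alone without agonist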
MCHR1 antag = antagonizes human MCHR1, a GPR7 antagonist counter-screen | shares compounds with GPR7 antag | MCHR1-expressing cells, fluorescence antagonist assay | inhibition, % at 4.4 µM | 62% of 2,400 active | AID 2148; in the data active = inhibition above about 22%;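 note: 0% = vehicle with agonist and 100% = vehicle without agonist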
Active calls of the source: *; nt = no result given. Shown are actives, neighbours in structure and some others; about 3.4% of the full set was active somewhere.

SMILES	TRPML3 ag	LANA-H2A inh	TRPN1 ag	TAAR1 agonist	GPR7 antag	TAAR1 antag	GPR7 antag cf	MCHR1 antag
O=C(COC(=O)[C@H](Cc1ccccc1)NC(=O)c1cccs1)Nc1c(Cl)cccc1Cl	0	-2	0	0	23*	21	20	32*
COc1ccccc1CC(=O)Nc1ccc2c(c1)C(=O)NC2=O	0	0	0	1	33*	3	23	16
Cc1c(Cl)ccc2c(C(=O)NCCN3CCCCC3)cc(-c3ccccn3)nc12	0	4	0	2	-3	-5	nt	nt
CCCCCC1CC(CC(=O)Nc2ccc([N+](=O)[O-])cc2)OC1=O (stereo not given)	0	1	-1	3	25*	-26	9	42*
Cc1ccc(NC(=O)C2CCN(C(=O)c3ccco3)CC2)cc1C	nt	-4	nt	-3	-9	8	nt	nt
COc1ccc(CCNC(=O)CC2(CC3=NS(=O)(=O)c4ccccc4N3)CCCC2)cc1OC	nt	2	nt	2	-2	3	nt	nt
CC(C)c1cc(N2CCN(C(=O)c3ccco3)CC2)n2c(nc3ccccc32)c1C#N	0	1	2	5	25*	29	-9	3
Cc1nc(N2CCC(C)CC2)c2c(C)c(C(=O)Nc3cccc(C(F)(F)F)c3)sc2n1	0	1	2	0	25*	-7	-29	-4
COc1ccc(S(=O)(=O)N2CCOCC2)cc1NC(=O)COC(=O)c1ccc([N+](=O)[O-])s1	nt	-1	nt	nt	nt	nt	nt	nt
Cc1cc(C)n(-c2ccc(C(=O)Nc3ccc(S(=O)(=O)NCc4ccco4)cc3)cc2)n1	2	-3	7	15	45*	62*	67*	70*
COc1ccc2cc(CN(Cc3ccco3)C(=S)NCC3CCCO3)c(=O)[nH]c2c1 (stereo not given)	1	3	1	4	12	5	nt	nt
O=C1COc2ccc(C(=O)COC(=O)Cn3cnc4ccccc43)cc2N1	1	0	0	16	24*	2	-4	2
COc1ccccc1CNCC(O)(c1ccc(Cl)cc1)c1ccc(Cl)cc1	0	-5	6	14	28*	-4	47*	33*
COc1ccc2c(c1)C(C)=CC(C)(C)N2S(=O)(=O)c1ccc(NC(C)=O)cc1	nt	2	nt	15	24*	28	32*	44*
O=C(O)CC1CCC1CC(=O)O (stereo not given)	nt	nt	nt	0	nt	2	nt	nt
COCC(O)Cn1ccnc1[N+](=O)[O-] (stereo not given)	nt	nt	nt	1	nt	9	nt	nt
O=C(Nc1ccc(OC(F)(F)F)cc1)Nc1cccnc1	3	-4	7	6	22*	6	4	30*
CCCNC(=O)C1(C)CCN(Cc2ccc(C)c3ccccc23)C1 (stereo not given)	nt	nt	nt	-1	nt	-19	nt	nt
C[C@@H]1CN(S(=O)(=O)C(C)(C)C)[C@H](CCO)/C1=C\CCO	nt	nt	nt	3	nt	-15	nt	nt
N#CCCN1CCN(Cc2cc(-c3ccccc3)ccc2O)CC1	0	4	2	5	31*	-15	3	12
Cc1ccccc1C(=O)N[C@H](C(=O)N1CCC[C@H]1C(=O)NC1CCCC1)C1CCCCC1	nt	nt	nt	0	nt	-19	nt	nt
CCOC(=O)c1c(C)[nH]c(C(=O)COC(=O)CN2C(=O)C3CCCCC3C2=O)c1C (stereo not given)	2	2	3	12	7	8	nt	nt
CC(C)(c1ccccc1)c1ccc(OCCN2CCOCC2)cc1	nt	-4	nt	16	37*	13	8	6
CC(O)CN(C)CC/C=C1/c2ccccc2CSc2ccccc21 (stereo not given)	1	2	1	-2	22*	8	17	18
